Assay results pooled from the literature.
Protocols differ between the studies behind these lines.
Target: 5'-AMP-activated protein kinase catalytic subunit alpha-1 (PRKAA1, Homo sapiens, UniProt Q13131)

SMILES	test	test system	setting	endpoint	value
CN1CC(Oc2cnc(C#N)cc2-c2ccn3nc(NC(=O)C4CC4)cc3c2)C1	enzyme activity, inhibitor	–	1 µM	inhibition	5%
CCN1CCN(Cc2ccc(NC(=O)c3ccc(C)c(Oc4ccnc5[nH]ccc45)c3)cc2C(F)(F)F)CC1	target engagement in cells, inhibitor, chemoproteomics	Huh-7	1 µM	inhibition	-32.8%
C=CC(=O)Nc1cc(Nc2nccc(Nc3cc(Cl)c(F)cc3C(C)(C)O)n2)c(OC)cc1N1CC[C@@H](N(C)C)C1	enzyme activity, inhibitor	–	1 µM	inhibition	-6%
Cc1ncc([N+](=O)[O-])n1C(=NO)c1ccccc1C(F)(F)F	enzyme activity, inhibitor	–	10 µM	inhibition	7.33%
CCc1ccccc1C(=O)Nc1n[nH]c2c(C)c(F)c(C3C(C#N)=C(C)N(C)C(C)=C3C#N)cc12	cell-free assay, competition with immobilised ligand	–	1 µM	remaining binding	7.5%
CCCCNc1ncc2c(-c3ccc(F)cc3)nn(C[C@H]3CC[C@H](N)CC3)c2n1	target engagement in cells, inhibitor, chemoproteomics	–	20 mM	inhibition	22.8%
Nc1ncnc2occ(-c3ccc(NC(=O)Nc4cc(C(F)(F)F)ccc4F)cc3)c12	cell-free assay	–	20 µM	remaining signal	5.3%
CC(C)(C)c1nc2c(s1)c1nc(N)ncc1c1ccc(NS(=O)(=O)c3c(F)cccc3F)c(F)c12	enzyme activity, inhibitor, radiometric	–	1 µM	remaining activity	81%
COc1cccc2c(NCc3ccccc3)nc(-n3c(N)nc4ccccc43)nc12	target engagement in cells, inhibitor, chemoproteomics	–	20 mM	inhibition	8.3%
Nc1cnc(N2CCc3cc(S(=O)(=O)Nc4c(F)cc(Cl)cc4F)cc(N4CCCC4=O)c32)nc1	cell-free assay, competition with immobilised ligand	–	1 µM	remaining binding	100%
FC(F)(F)Oc1cccc(-c2cnc3ccc(-c4ccncc4)nn23)c1	enzyme activity, inhibitor, radiometric	–	1 µM	activity vs control	81%
O=C(Nc1cccnn1)N1CC(C/C=C/c2cncc(Oc3ccc(C(F)(F)F)cn3)n2)C1	cell-free assay, competition with immobilised ligand	–	1 µM	remaining binding	100%
CC(C)(C)c1nc(-c2cccc(NS(=O)(=O)c3c(F)cccc3F)c2F)c(-c2ccnc(N)n2)s1	enzyme activity, inhibitor, radiometric	–	1 µM	remaining activity	49%
Cc1ccc(C(=O)Nc2ccc(CN3CCN(C)CC3)c(C(F)(F)F)c2)cc1C#Cc1cnc2cccnn12	enzyme activity	–	23.5 nM	remaining activity	73%
